In ChEMBL document CHEMBL4513216, “Probing the Open Global Health Chemical Diversity Library for Multistage-Active Starting Points for Next-Generation Antimalarials” (ACS Infect Dis, 2020):

Experiment: Toxicity liver stage against HepG2, at 10uM
Assay type: cell-based
Design: test concentration 10 uM, cell line HepG2-A16-CD81EGFP
Conditions: human, HepG2-A16-CD81EGFP cells; read-out: INHIBITION
Method in brief: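 Uninfected HepG2-A16-CD81EGFP cells, 3 × 10^3 per well, 1536-well, plated on prespotted compound at 10 μM final, parasite-free screening media added to match infected plates; puromycin 10 μM positive, DMSO 0.5% negative; run in parallel with 48 h PbLuc assay at 37 °C, 5% CO2; viability by CellTiter-Glo luminescence, normalized to controls.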

Compound	cytotoxicity at 10 µM
O=C(NCC1CC1)c1nc2c(o1)CN(CC1CC1)C2	-147%
CCn1cncc1CNC(=O)c1ccc(C2CCCN2C(=O)COC)s1 (stereo unspecified)	6.48%
COc1ccccc1-c1cc(NC(=O)COCC2CC2)[nH]n1	-116%
CCCc1c(C(=O)NC2CCCC2)nnn1-c1ccc(OC)cc1	5.65%
COc1ccccc1-n1cc(CN2CCN(C)[C@@H]3CS(=O)(=O)C[C@@H]32)cn1	14.5%
O=C(CCC1CCN(C(=O)c2cnco2)CC1)NCc1cccc(Cl)c1	-8.48%
CCNC(=O)CCC(=O)N1CCC(Oc2cc(C)ccc2C)CC1	-4.59%
Cc1ccc(CN2CCOCS2(=O)=O)cc1F	9.52%
CCC(NC(=O)CCCN1CCCCC1)c1cn2cccnc2n1 (stereo unspecified)	8.09%
Cc1nn(C(C)(C)C)c(=O)n1CC(=O)NCC(F)(F)F	-1.32%
CCC1c2ccsc2CCN1C(=O)NCc1cc[nH]n1 (stereo unspecified)	-8.88%
CC1CCN(CCCNC(=O)c2ccc(N(C)S(C)(=O)=O)cc2Cl)CC1	-0.488%
O=C(CCSc1ccc(F)cc1)N1CCN(c2cnccn2)CC1	-42.8%
COCCOc1cccc(C(=O)N2CCCC(n3cccn3)C2)c1 (stereo unspecified)	-7.81%
O=C(CCn1ccnc1)N1CC[C@@H](c2ccc3ccccc3c2)[C@H](O)C1	-0.288%
O=C(c1cncc(Br)c1)N1CCCc2ccc(F)cc21	-1.01%
CCCN1CCN(c2ccc(-c3nc(C)no3)cn2)CC1	8.95%
CC1=C(C(=O)NCc2cccnc2-n2cnc3ccccc32)OCCO1	-2%
CCc1nccn1C1CCCN(C(=O)c2cnc[nH]2)C1 (stereo unspecified)	2.52%
O=C(CNc1cc2c(cc1Br)OCCO2)NC1CCS(=O)(=O)C1 (stereo unspecified)	6.43%
CS(=O)(=O)NCCn1ccc(-c2cccs2)n1	1.43%
C[C@H]1CN(CC2CCOCC2)C[C@@]12CCN(Cc1cccnc1)C2=O	1.73%
O=C(c1cccnc1)N1CCOCC2(CCN(c3ncccn3)C2)C1 (stereo unspecified)	8.88%

Compound	cytotoxicity at 10 µM
CN(C)c1cc(C2CCCN(S(=O)(=O)c3cn(C)cn3)C2)ccn1 (stereo unspecified)	-14.4%
N#Cc1cc2c(nc1SCc1cc(O)nc(O)n1)CCCC2	-3.94%
O=C(CN1CCN(CCO)CC1)NCc1ccc(Cl)s1	9.3%
CCC12CN3CC(CC)(CN(C1)C3c1[nH]c(=O)[nH]c(=O)c1C)C2=O (stereo unspecified)	12.5%
CCO[C@@H]1CCN(C(=O)N(C)C)[C@@H]1Cc1cnn(C)c1	-73.4%
CC(C)Cn1cncc1CNC1CCCNC1 (stereo unspecified)	-0.391%
COCC(=O)NCC[C@H]1CC(C)(C)Oc2ccccc21	3.3%
O=C(c1cccs1)N1CCC2(CC1)CCN(S(=O)(=O)C1CC1)CC2	-106%
Cc1nc(C)c(C)c(N2CCC3(CCOC3)C2)n1 (stereo unspecified)	-1.31%
CC(C)n1cnc2c1C(C(=O)N1CCCC1)N(S(C)(=O)=O)CC2 (stereo unspecified)	-5.15%
CN(C)CCN1CC2(CCN(C(=O)c3cnccn3)CC2)OC1=O	9%
CC(C)CNC(=O)c1cc(C2CC2)nc2c1c(C1CCCN1)nn2C (stereo unspecified)	15.9%
CCn1cc(S(=O)(=O)N(CCc2ccccc2)Cc2ccn(C)n2)cn1	2.6%
CC1CCN(C(=O)c2occc2COc2cccc(C#N)c2)CC1	0.106%
CCCc1n[nH]c(C2CN(C(=O)Cc3ccc(C)nc3)CCO2)n1 (stereo unspecified)	6.73%
Cc1nn(-c2ccc(C(=O)O)cc2)c2c1C(C(F)(F)F)SCC(=O)N2 (stereo unspecified)	-1.24%
Cc1nc(CN2CCC3(CC2)NC(=O)CC3c2cccnc2)cs1 (stereo unspecified)	-2.27%
Cc1ncsc1CN1Cc2cn(C)nc2C(COCC2CC2)C1 (stereo unspecified)	-67.3%
O=C(CCNC(=O)c1ccoc1)Nc1c(F)cccc1F	1.35%
Cc1cc(C(=O)NCC2COCc3c(C)nnn3C2)no1 (stereo unspecified)	-7.32%
Cc1cc(C(C)(O)CNC(=O)CCOCC(C)C)c(C)o1 (stereo unspecified)	3.94%
COC(=O)CCN(CC1CCCO1)C(=O)Cc1ccc(OC)c(OC)c1 (stereo unspecified)	4.08%
O=C1CC(c2ccncc2)C2(CCN(C(=O)NC3CC3)CC2)N1 (stereo unspecified)	-3.46%

Compound	cytotoxicity at 10 µM
Cc1cc(C)cc(CN2CCN(Cc3cccc(CCN)c3)CC2=O)c1	-18.3%
COc1cnc(N2CCC(c3ncc[nH]3)CC2)nc1	0.852%
CC(CC(F)(F)F)NCc1ccccc1-n1ccnc1 (stereo unspecified)	3.15%
CCCn1cc(S(=O)(=O)N[C@H]2CN(CC(N)=O)C[C@@H]2C2CC2)cn1	-11.7%
CC(C)N1C(=O)CN(CCCO)CC1(C)C	2.04%
CC1CCN(c2nc3cn(C4CCS(=O)(=O)C4)c(=O)c-3c[nH]2)CC1 (stereo unspecified)	-14.2%
CC(C)OCCCN(Cc1ccncc1)Cc1cc(F)cc(F)c1	-25.6%
COCC1COCCC12CCN(S(=O)(=O)c1ccccc1C)CC2 (stereo unspecified)	-5.42%
COC(=O)CNC(=O)N1CCN(c2nc3ccccc3n2C)CC1	-9.46%
C[C@@H](O)CNC(=O)c1nc(Cc2c(Cl)cccc2Cl)no1	0.483%
COc1ccc(C(=O)N2CCC3(CC2)c2ccccc2[C@@H](N)[C@@H]3O)cc1	-3.34%
COc1cccc(S(=O)(=O)N2CCC(O)(CN(C)C)C2)c1 (stereo unspecified)	3.85%
Cc1nc(C2CN(Cc3ccccc3C)CCO2)no1 (stereo unspecified)	-1.51%
O=C1[C@@H]2CN(c3ncc(Cl)cc3F)C[C@]2(C(=O)O)CN1CC1CC1	-0.33%
CN(C)C(=O)CNC(=O)c1cc2ccccc2nc1N1CCCC1	-6.18%
COCCCN1CCN([C@@H]2c3ccccc3C3(CCNCC3)[C@H]2O)CC1	-4.86%
CCCc1cc(C(=O)N(C)Cc2cnn(-c3cccc(OC)c3)c2)[nH]n1	-2.4%
Cc1ccc(CCNc2nccc(-c3cc(C(=O)O)ccn3)n2)o1	-2.86%
O=C(O)c1ccc(S(=O)(=O)Nc2c(F)cccc2-n2cccn2)cc1	-8.8%
CCc1oc(C(=O)N(C)Cc2nonc2C)cc1CN(CC)CC	-10.3%
CCS(=O)(=O)CCSc1cccc(C#N)c1	-3.24%
CCc1nc(NS(=O)(=O)c2cc(C)c(F)cc2Cl)no1	15.8%
c1cc(CN2CCC(Cc3noc(C4CC4)n3)CC2)c2c(c1)OCO2	7.69%

Compound	cytotoxicity at 10 µM
CN1[C@@H]2CC[C@H]1CN(c1cc(Sc3cccs3)nc(N)n1)CC2	-8.02%
CN(C)CCNC(=O)C1Cc2nc(-c3ccsc3)sc2N1CC1CC1 (stereo unspecified)	3.54%
CCOc1ccc(CN(CCC#N)CCN2CCOCC2)cc1OC	-9.98%
CS(=O)(=O)Cc1nc(C2CC2)nn1-c1ccccn1	1.87%
COCC(=O)NCC1(COc2cnccn2)C[C@@H](O)[C@@H](O)C1 (stereo partly specified)	2.17%
CN1CCN(c2ccccc2NC(=O)c2ccco2)CC1	-5.92%
O=C(CCCOc1ccc(F)cc1)N1CCCC(n2cccn2)C1 (stereo unspecified)	4.23%
CN1CCN(Cc2cn3c(n2)CN(C2CCOCC2)CC3)CC1	3.91%
O=C(CCOc1cccc(F)c1)N1CCCC1Cn1cccn1 (stereo unspecified)	-5.7%
CCCN(Cc1ccccn1)Cc1ccccc1OC	-43.3%
O=C(Cc1cnccn1)N1CCC(c2nccn2CC2CC2)CC1	-7.54%
COCCn1ccc(=O)c(OCC(=O)Nc2cccc(Cl)c2)c1C	2.16%
N#CCCN(C(=O)COC1CCCC1)C1CC1	-4.14%
CC(C)CN1CC(C(=O)NCCNc2ncccn2)CC1=O (stereo unspecified)	-23%
Cc1cc(C)n(CC2CCCN2C(=O)Cc2c(C)nc(C)[nH]c2=O)n1 (stereo unspecified)	-12.8%
Cc1ccccc1-n1cc(-c2ccnc(NC(CO)C(C)C)n2)cn1 (stereo unspecified)	7.12%
O=C(CN(Cc1ccco1)C1CC1)N1CCCCCC1	-3.26%
COc1cc(N2CCc3ncnc(-c4ccoc4)c3CC2)ncn1	14.9%
CCc1nccn1C1CCCN(C(=O)c2cc(C3CC3)on2)C1 (stereo unspecified)	-6.96%
COc1ccc(C)cc1CC(=O)N1CC[C@@]2(CCCO2)[C@@H](O)C1	-1.47%
CCOC(=O)CNC(=O)Cn1c(-c2ccoc2)nc(C)c1C	-2.8%
CC(C)OCCN1CCN(C(C)c2nc(C3CC3)no2)CC1 (stereo unspecified)	2.07%
CC(C)C1CN(C(=O)c2ccsc2)CCS1 (stereo unspecified)	2.46%

Compound	cytotoxicity at 10 µM
Cc1nc(C)n(CC2CCCCN2CCCS(=O)(=O)N(C)C)n1 (stereo unspecified)	-18.5%
Cc1occc1C(=O)NCc1cccnc1N(C)C	-5.89%
Cc1ccc(C(O)CN2CCN(Cc3nccn3C)CC2)cc1C (stereo unspecified)	-37%
Cc1c(Cl)cccc1S(=O)(=O)N1C[C@H]2CC[C@@H](C1)N(C)C2=O	3.42%
O=C(CCc1nc2cc(Br)cnc2[nH]1)NCCCN1CCOCC1	-2.67%
Cc1cn2c(CN(C)C(=O)c3cnc(N)c(Cl)c3)c(C)nc2s1	-8.46%
CN1CCN(c2cccc(NC(=O)NCc3csc(N(C)C)n3)c2)C1=O	0.91%
COCC(C)NC(=O)c1cn(C(C)C)cc2c(=O)[nH]nc1-2 (stereo unspecified)	-12.6%
Cc1cc(C)n(CC2CCCN2C(=O)c2ccc3ccccc3n2)n1 (stereo unspecified)	-2.53%
CCc1nc(C2CCCN2C(=O)c2csc(COC)n2)no1 (stereo unspecified)	1.04%
COc1ccnc(N2CCN(C(=O)CCc3cnn(C)c3)CC2)n1	8.72%
N#CCCCOc1cccc(CN2CCCC2c2ccc[nH]2)c1 (stereo unspecified)	-14.5%
Cc1cc(C)n(NC(=O)c2ccccc2C)c(=O)c1	-5.05%
Cc1nn(C)c(C)c1OCC(=O)N1CCC(O)(C(F)(F)F)CC1	-5.09%
CCOC(=O)c1nc(CN2CCN(C(C)C(=O)NC3CC3)CC2)cs1 (stereo unspecified)	-2.52%
CC(C(=O)N(C)Cc1nnc2n1CCC2)S(C)(=O)=O (stereo unspecified)	-6.56%
Cc1ccccc1-c1cncc(C2CCN(CCO)CC2)n1	-1.61%
CC(C)=CCN1C[C@@H]2CC[C@H]1CN(C(=O)CCc1nnc(C)[nH]1)C2	-6.57%
CN(C)S(=O)(=O)N1CCC(c2n[nH]cc2-c2ccnc(N)c2)C1 (stereo unspecified)	8.81%
